Data taken from ChEMBL document CHEMBL5316296, “Indole Derivatives as New Structural Class of Potent and Antiproliferative Inhibitors of Monocarboxylate Transporter 1 (MCT1; SLC16A1)” (J Med Chem, 2023).
Activity calls are given as the source filed them. The rule behind the calls is not given here.

Columns and labels:
NIH3T3 = assay: Cytotoxicity against mouse NIH3T3 cells assessed as cell viability incubated for 72 hrs by MTT assay; type: toxicity, cell-based; settings: nih3t3, 72 h
Method in brief: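 NIH/3T3 murine embryonic fibroblasts (5000/well) screened at 10 and 50 μM compound for 72 h at 37 °C, 5% CO2. MTT readout (1 h), DMSO-dissolved formazan read at 570 nm, 690 nm background. DMSO and culture medium define 0 and 100% viability; at least three independent experiments.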

[1] = biological target: T1, Monocarboxylate transporter 4 (Homo sapiens) (UniProt O15427); assay: Inhibition of MCT4 in human MDA-MB-231 cells assessed as inhibition of acidic lactate extrusion by measuring reduction in pH at 10 uM incubated for 12 hrs by BCECF-AM dye based fluorescence spectrophotometric analysis; type: cell-based
T1 sequence (whole entry): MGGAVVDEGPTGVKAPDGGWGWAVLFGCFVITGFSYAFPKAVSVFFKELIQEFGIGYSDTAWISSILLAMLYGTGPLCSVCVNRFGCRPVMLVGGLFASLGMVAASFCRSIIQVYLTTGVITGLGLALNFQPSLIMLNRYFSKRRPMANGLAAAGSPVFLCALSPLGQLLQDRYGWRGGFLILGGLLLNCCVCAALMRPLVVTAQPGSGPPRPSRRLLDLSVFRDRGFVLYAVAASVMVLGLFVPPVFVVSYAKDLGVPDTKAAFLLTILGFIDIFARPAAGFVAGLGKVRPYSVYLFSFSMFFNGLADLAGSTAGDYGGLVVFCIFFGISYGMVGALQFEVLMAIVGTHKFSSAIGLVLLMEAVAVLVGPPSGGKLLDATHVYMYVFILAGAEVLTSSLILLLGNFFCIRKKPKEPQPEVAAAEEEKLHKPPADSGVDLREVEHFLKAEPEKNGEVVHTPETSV
Method in brief: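 MDA-MB-231 cells (50,000/well) plated overnight, then treated with 10 μM compound for 12 h at 37 °C. Loaded with BCECF-AM (5 μM, 1 h), washed twice. Intracellular pH from emission ratio against per-plate calibration (pH 4.5–7.5 buffers with 10 μM nigericin and 10 μM valinomycin, 30 min, room temperature).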

A549 = assay: Antiproliferative activity against human A549 cells expressing MCT1 assessed as effect on cell viability incubated for 72 hrs in the presence of glucose by MTT assay; type: functional, cell-based
Method in brief: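 A-549 cells (5000/well) with compound over 72 h; glucose added every 12 h to give 25% or 50% of the original 4.5 g/L. Viability by MTT, absorbance 570 nm (690 nm background). DMSO and culture medium define 0 and 100%; at least three independent experiments.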

[2] = Induction of doxorubicin sensitization in human A549 cells expressing MCT1 assessed as doxorubicin GI50 at 50 nM incubated for 72 hrs by MTT assay; type: functional
Method in brief: (§1)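 A-549 cells (~5000/well) given test compound at fixed 50, 100 or 500 nM plus doxorubicin dilution series 50 nM–50 μM. Incubated 72 h at 37 °C, 5% CO2, then MTT readout.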

[3] = Induction of doxorubicin sensitization in human A2780 ADR cells expressing ABCB1 assessed as doxorubicin at 1 uM incubated for 72 hrs by MTT assay; type: functional
Method in brief: (§2)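 ABCB1-expressing A2780/ADR cells (grown in RPMI-1640 with 10% FBS) were exposed to a doxorubicin dilution series, with or without a fixed test-compound level of 1.0, 2.0, 3.5 or 5.0 μM. Viability was read by MTT, with DMSO as 0% and medium as 100%. GI50 values come from at least three independent experiments and are compared with doxorubicin alone on sensitive A2780 cells.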

[4] = Induction of doxorubicin sensitization in human A549 cells expressing MCT1 assessed as doxorubicin GI50 at 100 nM incubated for 72 hrs by MTT assay; type: functional; method in brief: as §1
[5] = Induction of doxorubicin sensitization in human A2780 ADR cells expressing ABCB1 assessed as doxorubicin at 3.5 uM incubated for 72 hrs by MTT assay; type: functional; method in brief: as §2
[6] = Induction of doxorubicin sensitization in human A2780 ADR cells expressing ABCB1 assessed as doxorubicin at 5 uM incubated for 72 hrs by MTT assay; type: functional; method in brief: as §2
A2780 ADR = assay: Induction of doxorubicin sensitization in human A2780 ADR cells expressing ABCB1 assessed as left shift of the concentration-effect curve at 5 uM incubated for 72 hrs by MTT assay; type: functional, cell-based
Method in brief: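 ABCB1-expressing A2780/ADR cells given test compound at 1.0, 2.0, 3.5 or 5.0 μM with a doxorubicin series; MTT viability readout. Shift of doxorubicin concentration-effect curve compared against parental A2780. DMSO and medium define 0 and 100%; at least three independent experiments.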

[7] = Induction of doxorubicin sensitization in human A2780 ADR cells expressing ABCB1 assessed as doxorubicin at 2 uM incubated for 72 hrs by MTT assay; type: functional; method in brief: as §2
[8] = Antiproliferative activity against human A2780 ADR cells expressing ABCB1 assessed as growth inhibition incubated for 72 hrs by MTT assay; type: functional
[9] = Growth inhibition of human A549 cells expressing MCT1 at 50 uM incubated for 72 hrs by MTT assay relative to control; type: toxicity, cell-based; settings: read-out: GI

inhibition [1]	SMILES	Activity (NIH3T3)	other results
inactive	COC(=O)/C(C#N)=C/c1cn(CC(=O)Nc2ccccc2)c2ccccc12	Non-Toxic	–
inactive	COC(=O)/C(C#N)=C/c1cn(CC(=O)Nc2ccc(F)cc2)c2ccccc12	Non-Toxic	–
inactive	COC(=O)/C(C#N)=C/c1cn(CC(=O)Nc2cccnc2)c2ccccc12	Non-Toxic	–
inactive	COC(=O)/C(C#N)=C/c1cn(CC(=O)Nc2ccc(Cl)cc2)c2ccccc12	Non-Toxic	–
inactive	COC(=O)/C(C#N)=C/c1cn(CC(=O)Nc2cccc(OC)c2)c2ccccc12	Non-Toxic	–
inactive	COC(=O)/C(C#N)=C/c1cn(CC(=O)Nc2ccccc2C)c2ccccc12	Non-Toxic	–
inactive	COC(=O)/C(C#N)=C/c1cn(CC(=O)Nc2ccc3ccccc3c2)c2ccccc12	Non-Toxic	–
inactive	COC(=O)/C(C#N)=C/c1cn(CC(=O)Nc2ccccn2)c2ccccc12	Non-Toxic	–
–	COc1cccc2c1C(=O)c1c(O)c3c(c(O)c1C2=O)C[C@@](O)(C(=O)CO)C[C@@H]3O[C@H]1C[C@H](N)[C@H](O)[C@H](C)O1 [DOXORUBICIN]	–	GI50 [8]: 802 nM
–	O=C(O)C(=O)CBr [BROMOPYRUVATE]	–	inhibition at 72 h, 50 µM [9]: ≥ 90%
inactive	COC(=O)/C(C#N)=C/c1cn(CC(=O)Nc2c(Cl)cccc2Cl)c2ccccc12	Non-Toxic	–
inactive	COC(=O)/C(C#N)=C/c1cn(CC(=O)Nc2ccc(Br)cc2)c2ccccc12	Non-Toxic	–
inactive	COC(=O)/C(C#N)=C/c1cn(CC(=O)Nc2cccc3ccccc23)c2ccccc12	Non-Toxic	–
inactive	COC(=O)/C(C#N)=C/c1cn(CC(=O)Nc2ccc(C)cc2)c2ccccc12	Non-Toxic	–
inactive	COC(=O)/C(C#N)=C/c1cn(CC(=O)Nc2ccc(Br)cn2)c2ccccc12	Non-Toxic	–
–	N#C/C(=C\c1ccc(O)cc1)C(=O)O [alpha-CYANO-4-HYDROXYCINNAMIC ACID]	Non-Toxic	–
inactive	COC(=O)/C(C#N)=C/c1cn(CC(=O)Nc2ccccc2OC)c2ccccc12	Non-Toxic	–

SMILES	inhibition [1]	Activity (NIH3T3)	other results
COC(=O)/C(C#N)=C/c1cn(CC(=O)Nc2ccc(OC)cc2)c2ccccc12	inactive	Non-Toxic	Activity (A549): inactive; GI50 [2]: 40 nM; GI50 [3]: 332 nM; GI50 [4]: 27.7 nM; GI50 [5]: 110 nM; GI50 [6]: 32.2 nM; Activity (A2780 ADR): Active; GI50 [7]: 214 nM
COC(=O)/C(C#N)=C/c1cn(CC(=O)Nc2ccc(C)cn2)c2ccccc12	inactive	Non-Toxic	Activity (A549): inactive; GI50 [2]: 38.6 nM; GI50 [3]: 516 nM; GI50 [4]: 25.4 nM; GI50 [5]: 32.4 nM; GI50 [6]: 12.9 nM; Activity (A2780 ADR): Active; GI50 [7]: 165 nM
